These results are taken from PubChem BioAssay.

The source made the active and inactive calls.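 The calls were made as follows, unless noted: active = viability loss from added drug above about 55%, and viability with drug at most 40%, in both replicates (limit read from the data, passing the limit was not always enough); inconclusive = both conditions met in only one replicate; inactive = neither replicate meets both conditions.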

Assay [1] is described as follows: reducers of endogenous Her2 protein level, primary screen, SKBR3 breast tumor cells, AlphaScreen, ATP viability (AID 461;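 active = Her2 level under about 52% in both replicate screens, with viability over 70% of control, limit read from the data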;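 as to Her2 level: lower value means less Her2 protein in the cells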;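 as to viability: percent of carrier control wells set as 100% viability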). To be noted: 18-24 h, measured here: SKBR3 viability, ATP luminescence, at 10 µM. A general note: Alpha assays give light when donor and acceptor beads are brought close together.
The target in assay [2] is Receptor tyrosine-protein kinase erbB-2 (Homo sapiens) (UniProt P04626). Described as above. Conditions: 18-24 h, at 10 µM, stronger effect = lower value.
Assay [3] is described as follows: SK-BR-3 cell growth inhibitors, pilot screen, 24 h, human (AID 572;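 active = viability at or below 10% of carrier control in both of two separate runs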;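 also: compound exposure lasted between 18 and 24 h rather than exactly 24 h; 100% = carrier-treated control wells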). Conditions: SK-BR-3 viability, CellTiter-Glo luminescence, at 10 µM, stronger effect = lower value. For orientation: Cellular ATP, detected with luciferase, serves as a proxy for viable cell number.
Assay [4] is described as follows: HUVEC growth inhibition – cell-based, human, primary screen (AID 575;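 active = viability at or below 30% in both replicate assays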;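 also: 100% = median of untreated cell wells with 0.1% DMSO on each plate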). To be noted: HUVEC proliferation, CellTiter-Glo luminescence, 72 h; at 10 µM; stronger effect = lower value. Summed up: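 Material: primary human umbilical vein endothelial cells / Schedule: 72 h exposure, 37 °C, 5% CO2, 30 min RT equilibration / Signal: ATP-based CellTiter-Glo luminescent read / Read-out basis: percent of median DMSO-control luminescence / Control set: 32 DMSO-only cell-control wells (high), 32 MePR drug-control wells (low) per plate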

Assay [5] can be described thus: growth inhibitors of H69AR lung tumor, primary screen, human, duplicate replicates (AID 580;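 active = viability at or under a set limit in both replicates, limit being median viability minus 3 SD, cut at about 48% in these data, passing the limit was not always enough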;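 also: 100% = mean luminescence of untreated wells and 0% = no signal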). To be noted: H69AR lung tumor cells viability, ATP luminescence, 72 h; at 10 µM; stronger effect = lower value.
The nature of assay [6]: reversal of MRP1-mediated doxorubicin resistance, pilot screen, H69AR cells, doxorubicin co-treatment (AID 601). To be noted: CellTiter-Glo, 72 h, at 10 µM; for differential viability (reversal): stronger effect = higher value.
Assay [7] is described as follows: 384-well plate pilot, post-Golgi transport modulator project, inhibition of yeast transport mutant growth (AID 636; in the data active = inhibition above about 31%). To be noted: absorbance 615 nm, about 18 h, stronger effect = higher value.
Assay [8] can be described thus: growth suppression of yeast trafficking mutant, preliminary HTS, modulators of trafficking downstream of Golgi apparatus project, 1536-format plate, OD 615 nm (AID 637; in the data active = inhibition above about 30%). Conditions: yeast transport mutant growth, absorbance 615 nm, 18 h; stronger effect = higher value.
The mark [9] stands for this setting: H69AR cells + 2 uM doxorubicin, measured here: viability with 2 uM doxorubicin, stronger effect = lower value.
The mark [10] stands for this setting: H69AR cells, compound alone cytotoxicity.

Chain of Receptor tyrosine-protein kinase erbB-2 (Homo sapiens) (P04626 whole entry, looked up): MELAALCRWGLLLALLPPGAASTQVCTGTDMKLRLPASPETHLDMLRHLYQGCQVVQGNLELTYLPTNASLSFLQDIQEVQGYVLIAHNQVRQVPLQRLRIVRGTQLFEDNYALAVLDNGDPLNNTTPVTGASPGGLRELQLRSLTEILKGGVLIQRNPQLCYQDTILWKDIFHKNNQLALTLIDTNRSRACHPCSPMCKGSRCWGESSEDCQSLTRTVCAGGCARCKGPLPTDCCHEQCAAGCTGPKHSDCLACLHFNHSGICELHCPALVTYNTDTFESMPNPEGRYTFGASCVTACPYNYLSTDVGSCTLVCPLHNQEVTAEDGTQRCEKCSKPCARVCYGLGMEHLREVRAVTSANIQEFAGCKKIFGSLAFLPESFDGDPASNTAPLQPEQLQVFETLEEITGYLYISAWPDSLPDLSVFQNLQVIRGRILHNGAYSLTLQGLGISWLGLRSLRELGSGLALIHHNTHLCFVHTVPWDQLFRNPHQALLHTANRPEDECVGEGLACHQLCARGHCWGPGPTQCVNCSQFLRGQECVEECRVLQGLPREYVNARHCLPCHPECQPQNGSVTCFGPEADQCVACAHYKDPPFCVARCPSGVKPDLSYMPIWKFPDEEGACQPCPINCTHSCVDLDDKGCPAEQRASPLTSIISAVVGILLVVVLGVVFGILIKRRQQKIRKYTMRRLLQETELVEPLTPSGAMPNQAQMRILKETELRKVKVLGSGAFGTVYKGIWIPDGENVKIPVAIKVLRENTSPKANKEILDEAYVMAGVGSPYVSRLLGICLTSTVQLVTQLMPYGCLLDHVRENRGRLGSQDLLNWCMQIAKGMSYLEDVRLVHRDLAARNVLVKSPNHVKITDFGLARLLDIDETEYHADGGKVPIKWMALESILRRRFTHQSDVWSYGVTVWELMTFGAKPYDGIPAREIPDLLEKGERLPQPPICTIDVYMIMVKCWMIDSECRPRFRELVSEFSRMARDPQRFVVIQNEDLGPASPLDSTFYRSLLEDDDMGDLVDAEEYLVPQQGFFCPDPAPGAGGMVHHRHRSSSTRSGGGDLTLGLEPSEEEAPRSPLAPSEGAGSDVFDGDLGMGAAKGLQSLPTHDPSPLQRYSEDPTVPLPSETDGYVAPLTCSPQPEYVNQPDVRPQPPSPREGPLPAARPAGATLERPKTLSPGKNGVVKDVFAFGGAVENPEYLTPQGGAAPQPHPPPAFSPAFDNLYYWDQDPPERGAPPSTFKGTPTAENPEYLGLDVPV

For the compound `O=S(=O)(c1ccc(OCC(O)CN2CCC(Cc3ccccc3)CC2)cc1)N1CCOCC1` (stereo not given), the viability (as a rule, a read-out of living cells in per cent, often relative to untreated cells) in assay [1] is 81.5%; in assay [3], 81.5% (inactive); in assay [4] it was 73.4% (inactive); in assay [5] it was 84.8% (inactive); in assay [6] (setting [9]) it was 94.2%; in assay [6] (setting [10]) it was 84.8%. Also, the Her2 level in assay [2] was 81.5% (inactive). Also, the differential viability (reversal) in assay [6] (H69AR cells + 2 uM doxorubicin) is -9.48% (inactive). The results for the inhibition in assay [7] and in assay [8] were -6.45% (inactive) and -5.24% (inactive), respectively.

As for `CCC1(CC)NC(=O)NC1=O`, the viability in assay [1] is 110%; in assay [3], 110% (inactive); in assay [4], 85% (inactive); in assay [5] it was 105% (inactive); in assay [6] (setting [9]), 90.1%; in assay [6] (setting [10]) it was 105%. Further, the Her2 level in assay [2] was 90% (inactive). Besides, the differential viability (reversal) in assay [6] (H69AR cells + 2 uM doxorubicin) was 14.9% (inactive). The inhibition (usually the relative decrease from the control value, in per cent) in assay [7] was -4.74% (inactive); in assay [8], 3.11% (inactive).

For `O=C(COc1cccc(Oc2ccccc2)c1)Nc1ncccn1`, the viability is 99.5% in assay [1]; 99.5% (inactive) in assay [3]; 110% (inactive) in assay [4]; 94.3% (inactive) in assay [5]; 87.5% in assay [6] (setting [9]); 94.3% in assay [6] (setting [10]). In assay [2], the Her2 level was 106% (inactive). In addition, the differential viability (reversal) in assay [6] (H69AR cells + 2 uM doxorubicin) is 6.76% (inactive). In addition, the inhibition in assay [7] is -3.9% (inactive); in assay [8], -3.81% (inactive).

Regarding `CC(C)N(C(=O)CSc1nnc(-c2cc3ccccc3cc2O)n1Cc1ccco1)C(C)C`, the viability was 90.5% in assay [1]; 90.5% (inactive) in assay [3]; 66.4% (inactive) in assay [4]; 83.4% (inactive) in assay [5]; 81.9% in assay [6] (setting [9]); 83.4% in assay [6] (setting [10]). Further, the Her2 level in assay [2] is 76% (inactive). The differential viability (reversal) in assay [6] (H69AR cells + 2 uM doxorubicin) is 1.54% (inactive). The figures for the inhibition in assay [7] and in assay [8] were -5.81% (inactive) and -0.66% (inactive), respectively.

With `CC1CCN(Cc2ccc(-c3nn[nH]n3)cc2)CC1`, the viability in assay [1] was 116%; in assay [3], 116% (inactive); in assay [4] it was 99.6% (inactive); in assay [5], 95% (inactive); in assay [6] (setting [9]), 94.7%; in assay [6] (setting [10]) it was 95%. Moreover, the Her2 level in assay [2] was 86.5% (inactive). Moreover, in assay [6] (H69AR cells + 2 uM doxorubicin), the differential viability (reversal) was 0.33% (inactive). Moreover, the values for the inhibition in assay [7] and in assay [8] were 1.04% (inactive) and 30% (active), respectively.

For `Cc1cc(C)n(-c2nc(C)nc3sc4c(c23)CCC(C)C4)n1` (stereo not given), the viability is 92.5% in assay [1]; 92.5% (inactive) in assay [3]; 80.8% (inactive) in assay [4]; 96.4% (inactive) in assay [5]; 96.8% in assay [6] (setting [9]); 96.4% in assay [6] (setting [10]). Also, the Her2 level in assay [2] is 108% (inactive). The differential viability (reversal) in assay [6] (H69AR cells + 2 uM doxorubicin) is -0.45% (inactive). In addition, the inhibition in assay [7] was -1.04% (inactive); in assay [8], -13.8% (inactive).

With `O=C(Nc1ccc2nc(-c3cccs3)[nH]c2c1)c1ccco1`, the viability in assay [1] is 108%; in assay [3], 108% (inactive); in assay [4], 94.2% (inactive); in assay [5], 75.2% (inactive); in assay [6] (setting [9]), 74%; in assay [6] (setting [10]), 75.2%. Further, the Her2 level in assay [2] was 98.5% (inactive). Besides, the differential viability (reversal) in assay [6] (H69AR cells + 2 uM doxorubicin) is 1.25% (inactive). The results for the inhibition in assay [7] and in assay [8] were 0.13% (inactive) and 2.95% (inactive), respectively.

Turning to `COC(=O)CN(c1ccc(C)c(Cl)c1)S(C)(=O)=O`, the viability was 108% in assay [1]; 108% (inactive) in assay [3]; 99.5% (inactive) in assay [4]; 101% (inactive) in assay [5]; 90.5% in assay [6] (setting [9]); 101% in assay [6] (setting [10]). In addition, in assay [2], the Her2 level was 100% (inactive). Moreover, the differential viability (reversal) in assay [6] (H69AR cells + 2 uM doxorubicin) is 10.7% (inactive). Moreover, the inhibition in assay [7] is -2.27% (inactive); in assay [8], -0.81% (inactive).

Regarding `Cc1sc2c(c1C)CN(C1CC(C)(C)NC(C)(C)C1)CN2C(=O)c1ccco1`, the viability in assay [1] was 86.5%; in assay [3], 86.5% (inactive); in assay [4], 75.7% (inactive); in assay [5] it was 83.7% (inactive); in assay [6] (setting [9]), 83.4%; in assay [6] (setting [10]) it was 83.7%. Also, the Her2 level in assay [2] is 80.5% (inactive). Also, the differential viability (reversal) in assay [6] (H69AR cells + 2 uM doxorubicin) was 0.235% (inactive). The results for the inhibition in assay [7] and in assay [8] were -7.33% (inactive) and 1.8% (inactive), respectively.

Regarding `CN(C)c1ccc(CNn2cnnc2)cc1`, the viability in assay [1] is 104%; in assay [3], 104% (inactive); in assay [4] it was 95.8% (inactive); in assay [5], 100% (inactive); in assay [6] (setting [9]), 105%; in assay [6] (setting [10]) it was 100%. Further, the Her2 level in assay [2] was 88.5% (inactive). For the same compound, in assay [6] (H69AR cells + 2 uM doxorubicin), the differential viability (reversal) was -4.28% (inactive). Besides, the values for the inhibition in assay [7] and in assay [8] were -4.08% (inactive) and 0.67% (inactive), respectively.

Regarding `COc1ccc(C2C(C(=O)c3sc(C)nc3C)=C(O)C(=O)N2CCN(C)C)cc1OC` (stereo not given), the viability was 108% in assay [1]; 108% (inactive) in assay [3]; 99.3% (inactive) in assay [4]; 86.7% (inactive) in assay [5]; 94.8% in assay [6] (setting [9]); 86.7% in assay [6] (setting [10]). In assay [2], the Her2 level was 111% (inactive). In addition, in assay [6] (H69AR cells + 2 uM doxorubicin), the differential viability (reversal) was -8.1% (inactive). The inhibition in assay [7] is -2.27% (inactive); in assay [8], -2.79% (inactive).

Consider `CCOC(=O)c1c(C)oc2ccc(OCC(N)=O)cc12`, for which the viability in assay [1] was 120%; in assay [3], 120% (inactive); in assay [4], 72.3% (inactive); in assay [5], 97.1% (inactive); in assay [6] (setting [9]), 95.4%; in assay [6] (setting [10]), 97.1%. Also, the Her2 level in assay [2] was 95% (inactive). For the same compound, the differential viability (reversal) in assay [6] (H69AR cells + 2 uM doxorubicin) was 1.68% (inactive). The inhibition in assay [7] is -0.79% (inactive); in assay [8], -5.4% (inactive).

In the case of `CCOCCn1cnc2sc(C(=O)Nc3nc(C)c(C(=O)OCC)s3)c(C)c2c1=O`, the viability was 110% in assay [1]; 110% (inactive) in assay [3]; 75.7% (inactive) in assay [4]; 78% (inactive) in assay [5]; 92.5% in assay [6] (setting [9]); 78% in assay [6] (setting [10]). The Her2 level in assay [2] was 81% (inactive). In addition, the differential viability (reversal) in assay [6] (H69AR cells + 2 uM doxorubicin) is -14.5% (inactive). For the same compound, the inhibition in assay [7] was -1.18% (inactive); in assay [8], -2.42% (inactive).

For the compound `CC1NC(=O)NC1CCCCCC(=O)NCCc1ccccc1` (stereo not given), the viability in assay [1] was 112%; in assay [3] it was 112% (inactive); in assay [4], 90.4% (inactive); in assay [5], 93.3% (inactive); in assay [6] (setting [9]) it was 85.9%; in assay [6] (setting [10]), 93.3%. Besides, the Her2 level in assay [2] is 80% (inactive). The differential viability (reversal) in assay [6] (H69AR cells + 2 uM doxorubicin) was 7.38% (inactive). In addition, the inhibition in assay [7] is -5.07% (inactive); in assay [8], 0.79% (inactive).

With `Cn1cccc1-c1cc(C(=O)O)[nH]n1`, the viability in assay [1] is 129%; in assay [3] it was 129% (inactive); in assay [4], 106% (inactive); in assay [5], 93.8% (inactive); in assay [6] (setting [9]), 101%; in assay [6] (setting [10]), 93.8%. Besides, in assay [2], the Her2 level is 110% (inactive). For the same compound, the differential viability (reversal) in assay [6] (H69AR cells + 2 uM doxorubicin) is -7.12% (inactive). The figures for the inhibition in assay [7] and in assay [8] were -4.61% (inactive) and 1.64% (inactive), respectively.
